Laboratory results: ChEMBL document CHEMBL3865794, “Novel securinine derivatives as topoisomerase I based antitumor agents” (Eur J Med Chem, 2016)

Columns and labels:
[1] = Growth inhibition of human SH-SY5Y cells after 72 hrs by MTT assay; type: functional, cell-based
How it was run: (§1)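 Cells seeded at 5 × 10³ per well and incubated overnight in medium with 10% FBS. Medium then replaced with fresh medium containing compound at […] for 72 h. MTT (5 mg/mL stock, 20 µL per well) added for 4 h at 37 °C, formazan dissolved in DMSO, absorbance read at 570 nm. Each dose run in parallel triplicate. IC50 taken from mean absorbance versus concentration curves.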

[2] = Growth inhibition of human HepG2 cells after 72 hrs by MTT assay; type: functional, cell-based; how it was run: as §1
[3] = Growth inhibition of human A549 cells after 72 hrs by MTT assay; type: functional, cell-based; how it was run: as §1
[4] = Growth inhibition of human HeLa cells after 72 hrs by MTT assay; type: functional, cell-based; how it was run: as §1
[5] = molecular target: T1, DNA topoisomerase 1 (Homo sapiens) (UniProt P11387); test: Inhibition of DNA topoisomerase 1 (unknown origin) assessed as reduction in relaxation of supercoiled pBR322 plasmid DNA at 100 uM incubated for 30 mins by agarose gel electrophoresis relative to control
T1 sequence (whole entry): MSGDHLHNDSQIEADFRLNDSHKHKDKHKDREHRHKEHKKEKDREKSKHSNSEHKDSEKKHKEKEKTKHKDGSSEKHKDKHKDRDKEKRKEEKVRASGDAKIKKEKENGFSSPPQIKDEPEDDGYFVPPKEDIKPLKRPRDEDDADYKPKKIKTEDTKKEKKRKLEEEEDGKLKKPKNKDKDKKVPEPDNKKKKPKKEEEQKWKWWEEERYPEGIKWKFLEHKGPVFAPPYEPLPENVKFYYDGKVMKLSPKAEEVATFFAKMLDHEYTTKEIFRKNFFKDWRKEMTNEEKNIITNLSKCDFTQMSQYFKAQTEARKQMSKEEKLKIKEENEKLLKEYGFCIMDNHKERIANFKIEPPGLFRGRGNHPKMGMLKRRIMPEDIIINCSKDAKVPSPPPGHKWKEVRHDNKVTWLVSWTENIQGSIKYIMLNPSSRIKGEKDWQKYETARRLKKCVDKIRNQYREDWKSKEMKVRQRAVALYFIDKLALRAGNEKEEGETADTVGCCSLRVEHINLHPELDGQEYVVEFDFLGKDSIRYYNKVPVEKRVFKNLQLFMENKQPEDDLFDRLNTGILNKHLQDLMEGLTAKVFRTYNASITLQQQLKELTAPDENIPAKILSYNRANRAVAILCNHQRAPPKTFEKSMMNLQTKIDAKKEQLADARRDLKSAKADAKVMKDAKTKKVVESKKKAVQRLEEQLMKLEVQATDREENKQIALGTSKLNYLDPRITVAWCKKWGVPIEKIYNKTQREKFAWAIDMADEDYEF
How it was run: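 Supercoiled pBR322 DNA incubated with Topo I in the presence or absence of compound for 30 min at 37 °C. Reaction stopped with dye solution of bromophenol blue, xylene cyanol and glycerol. Products run on 1% agarose in 1× TAE for 40 min, then EB-stained and UV-imaged. Inhibition rate derived from gel gray-scale analysis relative to control. Camptothecin served as positive control.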

[6] = molecular target: T1, DNA topoisomerase 1 (Homo sapiens); test: Inhibition of DNA topoisomerase 1 (unknown origin) assessed as reduction in topoisomerase 1-DNA complex formation preincubated for 20 mins followed by supercoiled pBR322 plasmid DNA addition measured after 3 mins by electrophoretic mobility shift assay

SMILES	IC50 ([1]; Homo sapiens, SH-SY5Y, 72 h)	IC50 ([2]; Homo sapiens, HepG2, 72 h)	IC50 ([3]; Homo sapiens, A549, 72 h)	IC50 ([4]; Homo sapiens, HeLa, 72 h)	inhibition [5]	IC50 ([1]; sh-sy5y)	IC50 ([2]; hepg2)	IC50 ([3]; a549)	IC50 ([4]; hela)	inhibition [6]
O=C1O[C@@]23C[C@@H](C=CC2=C1C(O)c1cccc(F)c1)N1CCCC[C@@H]13 (some centres undefined)	27.1 µM	16.1 µM	8.01 µM	16.8 µM	34.9%	–	–	–	–	–
O=C1O[C@@]23C[C@@H](C=CC2=C1C(O)c1ccc(F)cc1F)N1CCCC[C@@H]13 (some centres undefined)	22.1 µM	13.6 µM	5.18 µM	14.9 µM	37.4%	–	–	–	–	–
O=C1O[C@@]23C[C@@H](C=CC2=C1C(O)c1cccc(Cl)c1)N1CCCC[C@@H]13 (some centres undefined)	27.8 µM	17.8 µM	11.1 µM	15.6 µM	35.3%	–	–	–	–	–
O=C1O[C@@]23C[C@@H](C=CC2=C1C(O)c1cccc(Br)c1)N1CCCC[C@@H]13 (some centres undefined)	20.2 µM	15.1 µM	9.01 µM	19.1 µM	34.7%	–	–	–	–	–
O=C1O[C@@]23C[C@@H](C=CC2=C1C(O)c1ccc(C(F)(F)F)cc1)N1CCCC[C@@H]13 (stereo in doubt; 4a-6-b)	–	–	–	–	–	8.62 µM	2.57 µM	3.01 µM	9.08 µM	–
N#Cc1cccc(C(O)C2=C3C=C[C@@H]4C[C@@]3(OC2=O)[C@H]2CCCCN42)c1 (some centres undefined)	24.9 µM	17.9 µM	7.08 µM	15.6 µM	34.7%	–	–	–	–	–
O=C1O[C@@]23C[C@@H](C=CC2=C1C(O)c1ccc(Br)cc1)N1CCCC[C@@H]13 (stereo in doubt; 4a-4)	–	–	–	–	47.1%	–	–	–	–	–
O=C1O[C@@]23C[C@@H](C=CC2=C1C(O)c1ccc([N+](=O)[O-])cc1[N+](=O)[O-])N1CCCC[C@@H]13 (some centres undefined)	8.71 µM	5.98 µM	11.5 µM	7.11 µM	43.1%	–	–	–	–	–
O=C1O[C@@]23C[C@@H](C=CC2=C1C(O)c1ccc(O)cc1)N1CCCC[C@@H]13 (some centres undefined)	23 µM	17.1 µM	6.99 µM	18.9 µM	31.8%	–	–	–	–	–
CSc1ccc(C(O)C2=C3C=C[C@@H]4C[C@@]3(OC2=O)[C@H]2CCCCN42)cc1 (some centres undefined)	21 µM	16.7 µM	9.05 µM	17.8 µM	30.9%	–	–	–	–	–
O=C1O[C@@]23C[C@@H](C=CC2=C1C(O)c1ccc(Cl)cc1)N1CCCC[C@@H]13 (stereo in doubt; 4a-3-a)	–	–	–	–	–	20.1 µM	13.1 µM	6.18 µM	12.5 µM	–
O=C1O[C@@]23C[C@@H](C=CC2=C1C(O)c1ccc(F)cc1)N1CCCC[C@@H]13 (stereo in doubt; 4a-2-b)	–	–	–	–	–	19 µM	10.1 µM	5.09 µM	12.7 µM	–
O=C1O[C@@]23C[C@@H](C=CC2=C1[C@H](O)c1ccc([N+](=O)[O-])cc1)N1CCCC[C@@H]13	8.48 µM	4.19 µM	2.23 µM	8 µM	–	–	–	–	–	Dose-dependent effect
Cc1ccc(C(O)C2=C3C=C[C@@H]4C[C@@]3(OC2=O)[C@H]2CCCCN42)cc1 (some centres undefined)	15.1 µM	7.09 µM	8.81 µM	9.07 µM	27.1%	–	–	–	–	–
O=C1O[C@@]23C[C@@H](C=CC2=C1C(O)c1ccc(Br)cc1)N1CCCC[C@@H]13 (stereo in doubt; 4a-4-b)	–	–	–	–	–	22.3 µM	14.1 µM	6.3 µM	–	–
O=C1O[C@@]23C[C@@H](C=CC2=C1C(O)c1ccc(Br)cc1)N1CCCC[C@@H]13 (stereo in doubt; 4a-4-a)	–	–	–	–	–	22.4 µM	–	6.24 µM	12.8 µM	–
O=C1O[C@@]23C[C@@H](C=CC2=C1C(O)c1ccc(C(F)(F)F)cc1)N1CCCC[C@@H]13 (stereo in doubt; 4a-6)	–	–	–	–	53.6%	–	–	–	–	–
O=C1O[C@@]23C[C@@H](C=CC2=C1C(O)c1ccc(Cl)cc1)N1CCCC[C@@H]13 (stereo in doubt; 4a-3)	20 µM	13 µM	6.21 µM	13 µM	–	–	–	–	–	–
